# TAAR1 antagonist = human TAAR1 antagonists, primary screen, Fluo-8 calcium fluorescence, CHO RD-HGA16 cells; Trace amine-associated receptor 1 (Homo sapiens), Q96RJ0; antagonist; inhibition, % at 3 µM; hit rate 1.5% among 360,000;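 active means inhibition above a per-plate cutoff, the mean inhibition of test compounds on that plate plus 3 SD, cut at about 49% in these data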
# Target sequence (Q96RJ0 whole entry, looked up): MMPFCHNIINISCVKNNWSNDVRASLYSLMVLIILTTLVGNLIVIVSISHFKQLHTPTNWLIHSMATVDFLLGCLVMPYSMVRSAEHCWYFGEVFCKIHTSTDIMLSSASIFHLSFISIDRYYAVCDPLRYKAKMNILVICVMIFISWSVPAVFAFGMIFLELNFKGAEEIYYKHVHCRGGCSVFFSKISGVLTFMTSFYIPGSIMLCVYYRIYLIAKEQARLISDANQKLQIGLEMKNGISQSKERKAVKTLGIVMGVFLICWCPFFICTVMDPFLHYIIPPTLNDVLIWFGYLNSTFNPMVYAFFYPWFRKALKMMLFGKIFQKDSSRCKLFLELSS
#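 System: CHO RD-HGA16 cells bearing hTAAR1. Reagent: EC80 β-phenethylamine stimulus. Schedule: seeding 17-24 h prior, 75-min 37 °C, 30-min RT dye loading. Signal: Fluo-8 intracellular calcium dye fluorescence, real-time kinetic reads. Read-out: % inhibition from peak post-agonist over basal fluorescence ratio. Benchmarks: vehicle wells and EC80 agonist wells. Replicates: n of 1.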
# GalR3 antagonist = GalR3 antagonists in HEK293 cells, primary screen, cell-based, fluorescence readout; hit rate 0.44% among 360,000; HEK293 GalR3-CNG cAMP membrane potential fluorescence; galR3 body fused to GalR1 C-terminus; AID 651719, 2012; inhibition, % at 3 µM;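 active means inhibition above the screen-wide average plus 3 SD, cut at about 13% in these data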;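 further: forskolin and galanin both at EC90 stimulate the cells; cAMP rise reported by CNG channel membrane potential dye signal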
# Target sequence (O60755 1-299 limits assumed): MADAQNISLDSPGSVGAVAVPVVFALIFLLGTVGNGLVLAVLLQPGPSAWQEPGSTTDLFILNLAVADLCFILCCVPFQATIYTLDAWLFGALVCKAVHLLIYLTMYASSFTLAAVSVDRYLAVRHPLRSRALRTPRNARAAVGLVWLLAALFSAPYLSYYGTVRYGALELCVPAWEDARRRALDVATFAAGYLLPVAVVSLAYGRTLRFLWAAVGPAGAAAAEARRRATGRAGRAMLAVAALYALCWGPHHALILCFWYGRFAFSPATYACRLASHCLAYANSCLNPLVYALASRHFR
# TAAR1 ag = human TAAR1 agonists, primary screen, Fluo-8 calcium fluorescence, CHO RD-HGA16 cells; activation, % at 3 µM; Trace amine-associated receptor 1 (Homo sapiens), Q96RJ0; vehicle wells 0%, saturating PEA agonist 100%; AID 624467, 2012; hit rate 0.99% among 360,000;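 active means activation above the mean activation of all test compounds in the run plus 3 SD, cut at about 38% in these data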
#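 test system = CHO RD-HGA16 cells carrying human TAAR1 plus Gα16 | schedule = 17-24 h seeding, 75 min 37 °C dye, 30 min RT | compound dosing = 3 µM single concentration | control set = DMSO and PEA EC100 | replicates = n 1 | signal = Fluo-8 fluorescence, 5 s baseline then 140 s kinetic read | measure = percent activation vs PEA EC100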
# CHO parental Ca = ATP-evoked calcium signal inhibitors, parental CHO, primary screen, counter-screen for OX1R antagonist project, cell-based, fluorescence, Fluo-8 calcium dye; inhibition, % at 5.6 µM; parental CHO-K1, ATP-induced calcium, Fluo-8 fluorescence; AID 463079, 2010; hit rate 0.63% among 330,000;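 active means inhibition above that plate's mean sample inhibition plus 3 SD, cut at about 26% in these data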
#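 Assay system: parental CHO cells; Read-out basis: percent inhibition of ATP-evoked calcium rise, normalized to controls; Benchmarks: ATP and no-ATP DMSO wells; Compound dosing: single nominal dose of 5.6 µM per compound; Signal: Fluo-8 calcium dye fluorescence; Also added: ATP as calcium-mobilizing challenge; Repeats: singlicate.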
# OX1R antag-1 = antagonists of human orexin 1 receptor (OX1R). inhibition, % at 6.6 µM. AID 485270, 2010. OX1R-expressing cells, FRET antagonist read-out. Orexin/Hypocretin receptor type 1 (Homo sapiens), O43613. hit rate 1.8% among 330,000; in the data active means inhibition mostly above about 38%, no sharp cut-off; inactive means mostly below about 40%
# OX1R antag-2 = OX1R (HCRTR1) antagonists, primary screen, fluorescence, CHO/OX1R cells, Fluo-8 calcium, orexin A; Fluo-8 calcium fluorescence; hit rate 0.43% among 330,000; inhibition, % at 5 µM;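 active means inhibition above its plate's threshold, mean inhibition of all tested compounds on the plate plus 3 SD, cut at about 37% in these data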
# TAAR1 ag conf = human TAAR1 agonists, retest of hits, confirmation, Fluo-8 calcium fluorescence, CHO RD-HGA16 cells; activation, % at 3 µM; AID 651783, 2012; shares compounds with TAAR1 ag; hit rate 82% among 2,400; scaled: DMSO 0%, maximal phenethylamine 100%;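 active means activation above a cutoff set at the run's mean compound activation plus 3 SD, cut at about 39% in these data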
# Ga16 nonsel ag = nonselective calcium mobilization agonists, CHO-Ga16 cells, counter-screen for hTAAR1 agonist project, cell-based, fluorescence, CHO-Ga16 parental line; activation, % at 3 µM; hit rate 50% among 2,400; Fluo-8 calcium fluorescence; normalized to maximal ATP response, DMSO zero; shares compounds with TAAR1 ag;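 active means activation above the run cutoff, the mean activation over all tested wells plus 3 SD, cut at about 12% in these data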
# TAAR1 desensitize = TAAR1 desensitization by agonist hits, confirmation, counter-screen for TAAR1 agonist project, cell-based, fluorescence, tachyphylaxis; hit rate 46% among 2,400; inhibition, % at 3 µM; shares compounds with TAAR1 ag; CHO RD-HGA16 hTAAR1, Fluo-8 calcium, beta-PEA response inhibition;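 active means inhibition above the run cutoff, the mean inhibition of all test compounds plus 3 SD, cut at about 49% in these data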;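 further: beta-PEA stimulus applied at its EC80; loss of beta-PEA calcium signal after compound pretreatment read as receptor desensitization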
# Ga16 antag count = inhibition of ATP-evoked calcium response in CHO-Ga16 cells, counter-screen for TAAR1 agonist project, cell-based, fluorescence; hit rate 39% among 2,400; shares compounds with TAAR1 ag; inhibition, % at 3 µM; CHO-Ga16 ATP-induced calcium, Fluo-8 fluorescence; AID 651952, 2012;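 active means inhibition above the plate's mean compound inhibition plus 3 SD, computed per plate, cut at about 22% in these data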
# A number is an active result; n = inactive; x = no result shown. This is a sample that favours compounds with a hit; in the whole collection about 4.2% have one here.
SMILES,TAAR1 antagonist,GalR3 antagonist,TAAR1 ag,CHO parental Ca,OX1R antag-1,OX1R antag-2,TAAR1 ag conf,Ga16 nonsel ag,TAAR1 desensitize,Ga16 antag count
COc1cc(OC)c2c3c(c(C4CCCCC4)nc2c1)CCCC3,n,n,n,x,x,x,x,x,x,x
CNC(=O)C1CCCN1S(=O)(=O)c1ccc(OC)cc1 (stereo not drawn),n,n,n,n,n,n,x,x,x,x
O=C(O)CCc1ccc(-c2cccs2)n1CCc1ccccc1,n,n,62,n,n,n,83,n,73,n
COc1ccc(OCC(O)CNC(C)c2ccccc2)cc1 (stereo not drawn),n,n,n,n,n,n,x,x,x,x
CCCOc1cc(C)c(S(=O)(=O)N2CCN(C)CC2)cc1C,n,n,46,n,n,n,42,n,n,n
CC(C)[C@H](NC(=O)c1ccc(Cl)c(Cl)c1)C(=O)N1CCC[C@H]1C(=O)NCCc1ccccc1Cl,80,n,53,x,x,x,82,n,98,n
Cc1cc(NC(=O)CCCSc2nc(-c3ccco3)cc(C(F)(F)F)n2)no1,n,n,n,n,n,n,x,x,x,x
C=CCN1C(=O)CSc2ccc(C(=O)NCc3ccco3)cc21,n,n,n,n,n,n,x,x,x,x
Cc1ccc(C(=O)c2cn[nH]c2-c2ccccc2O)cc1,n,n,n,n,n,n,x,x,x,x
OC[C@@H]1CN(CCc2ccccc2)C[C@H](n2cnc3c(NCc4ccc(F)cc4)ncnc32)O1,n,n,66,x,x,x,75,n,n,n
O=C(NC(=S)NNC(=O)c1cccs1)c1ccc(Br)o1,n,n,116,n,n,n,65,46,n,27
CCOc1cc(N2CCOCC2)c(OCC)cc1NC(=O)c1nn(CC)c(=O)c2ccccc12,n,n,n,n,n,n,x,x,x,x
O=S(=O)(c1ccc(Oc2ccc(S(=O)(=O)N(CCO)CCO)cc2)cc1)N(CCO)CCO,n,n,n,n,n,n,x,x,x,x
CCOC(=O)c1c(C)[nH]c(C)c1C(=O)COC(=O)c1cc2ccccc2cc1OC,n,n,n,n,n,n,x,x,x,x
C[n+]1c2cc(N)ccc2cc2ccc(N)cc21,n,n,82,x,x,x,103,123,n,42
O=[N+]([O-])c1ccc2c(c1)ncn2-c1ccccc1,n,n,n,n,n,n,x,x,x,x
CCCOc1ccc(-c2c(C(=O)N/N=C(\C)c3cccs3)nnn2-c2nonc2N)cc1,n,n,53,n,n,n,56,22,n,n
Cc1c(N=N/C(C(=O)Nc2ccccc2)=C(/O)c2ccccc2)c(=O)n(-c2ccccc2)n1C,n,n,n,n,n,n,x,x,x,x
Cc1ccccc1OCC(=O)N1CCc2ccccc2C1,n,n,42,n,n,n,88,n,n,n
CC(C)c1c(C(=O)N/N=C/c2cccs2)nnn1-c1nonc1N,n,n,90,n,n,n,108,72,n,n
CCN=C1NN=C(c2cc(C)n(CCc3ccccc3)c2C)CS1,63,n,82,x,x,x,101,n,93,n
CC(=O)N1CCN(Cc2cc(=O)oc3cc(C)c(C)cc23)CC1,n,n,n,x,x,x,x,x,x,x
COc1cc2c(cc1OC)CN(C(=O)CCNC(=O)c1ccc(Br)cc1)CC2,n,n,n,x,x,x,x,x,x,x
O=C(NCCc1ccccc1Cl)[C@@H]1CCCN1C(=O)[C@@H](NC(=O)N1CCOCC1)c1ccccc1,n,n,41.9,x,x,x,60.5,n,n,n
O=C(CSc1nnnn1C1CCCC1)Nc1ccccc1F,n,n,n,n,n,n,x,x,x,x
SMILES,TAAR1 antagonist,GalR3 antagonist,TAAR1 ag,CHO parental Ca,OX1R antag-1,OX1R antag-2,TAAR1 ag conf,Ga16 nonsel ag,TAAR1 desensitize,Ga16 antag count
O=C(CN(C1CCCCC1)C1CCCCC1)N1CCc2ccccc2C1,99,n,96,n,n,n,106,21,105,29
COC(=O)C1=C(C)N(Cc2cccc(C(F)(F)F)c2)C(=NCC2CC2)NC1c1ccc(F)cc1 (stereo not drawn),101,n,96,x,x,x,101,72,94,81
COc1cc(CN2CCNC(=O)C2CC(=O)N2CCc3ccccc3C2)cc(OC)c1 (stereo not drawn),n,n,65.6,n,n,n,67.6,n,n,n
COc1ccc(/C=C/CN2CCC(C(=O)NC(c3ccc(F)cc3)c3ccc4ccccc4n3)CC2)cc1 (stereo not drawn),n,n,47,x,x,x,40,23,n,26
Cc1ccc(CNS(=O)(=O)c2ccc(CN3C(=O)c4cccnc4C3=O)s2)o1,n,n,n,n,n,n,x,x,x,x
COc1cc(C(=O)OCC(=O)c2cc(C)n(CC3CCCO3)c2C)ccc1OCC(=O)N1CCOCC1 (stereo not drawn),n,n,n,n,n,n,x,x,x,x
CCc1noc(C)c1C(=O)Oc1ccc(N(C)S(=O)(=O)c2ccccc2)cc1,n,n,n,n,n,n,x,x,x,x
CC(C)CN(CC(C)C)S(=O)(=O)N1CCC(C(=O)NCc2ccc(F)cc2)CC1,n,n,n,n,n,n,x,x,x,x
COc1ccc2sc(N(CCCN(C)C)C(=O)c3ccc(S(=O)(=O)N4CCCC4)cc3)nc2c1,n,n,n,n,n,n,x,x,x,x
CCOc1ccc(NC(=O)CN(C)C(=O)c2cccc3ccccc23)cc1OCC,n,n,n,x,x,x,x,x,x,x
